# Source: ChEMBL document CHEMBL1123761, “Inhibition of the mammalian beta-lactamase renal dipeptidase (dehydropeptidase-I) by (Z)-2-(acylamino)-3-substituted-propenoic acids” (J Med Chem, 1987)
# Non-standard residues stand in square brackets, D forms with d. Residues, ends and D or L forms follow the SMILES beside them. *: point of attachment. Isovaleryl = CC(C)CC(=O)*; Dhb = C/C=C(\N)C(=O)O; Butyryl = CCCC(=O)*
# Biological target: T1, Dipeptidase 1 (Sus scrofa, UniProt P22412)
# T1 sequence (P22412 whole entry): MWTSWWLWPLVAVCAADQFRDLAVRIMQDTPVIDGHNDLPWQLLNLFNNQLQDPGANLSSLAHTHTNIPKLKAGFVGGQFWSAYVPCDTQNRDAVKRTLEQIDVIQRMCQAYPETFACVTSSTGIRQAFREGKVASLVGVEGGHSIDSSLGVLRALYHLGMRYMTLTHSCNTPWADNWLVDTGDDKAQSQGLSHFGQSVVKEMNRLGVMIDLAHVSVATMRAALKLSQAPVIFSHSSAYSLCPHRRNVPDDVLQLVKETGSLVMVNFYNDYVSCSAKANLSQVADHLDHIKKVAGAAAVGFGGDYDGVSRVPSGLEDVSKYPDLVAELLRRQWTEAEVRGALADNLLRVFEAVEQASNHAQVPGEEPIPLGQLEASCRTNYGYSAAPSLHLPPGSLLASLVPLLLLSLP
# Experiment: Inhibitory activity against beta-lactamase renal dipeptidase
row,Compound,Ki [nM]
1,CC1(C)C[C@@H]1C(=O)N/C(=C\CCCCC[N+](C)(C)C)C(=O)[O-],650

# Biological target: T2, Dipeptidase 1 (Sus scrofa) (UniProt P22412)
# T2 sequence (whole entry): T1 sequence (P22412 whole entry)
# Experiment: Inhibitory activity against beta-lactamase renal dipeptidase at a concentration of 100 uM
# Outline: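 Inhibitor was incubated with solubilized renal dipeptidase (50–75% ammonium sulfate fraction, 5 µg) in 50 mM MOPS pH 7.1 for 5 min at 37 °C. Glycyldehydrophenylalanine was then added to 50 µM. Rate was followed as the absorbance decrease at 275 nm over 10 min and compared with the uninhibited rate.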
row,Compound,inhibition [%]
1,C/C=C(\NC(=O)C1(C)CCCCC1)C(=O)O,11
2,C/C=C(\NC(=O)CCl)C(=O)O,52
3,C/C=C(\NC(=O)/C=C/C=C/C)C(=O)O,0
4,C/C=C(\NC(=O)c1ccc(Cl)cc1)C(=O)O,7
5,CC(C)=C(NC(=O)C1CC1(C)C)C(=O)O (centres undefined),57
6,C/C=C(\NC(=O)CC1CC2CCC1C2)C(=O)O (centres undefined),54
7,C/C=C(\NC(=O)CCC1CCCC1)C(=O)O,56
8,C=CCCC(=O)N/C(=C\C)C(=O)O,57
9,C/C=C(\NC(=O)C12CC3CC(CC(C3)C1)C2)C(=O)O,3
10,C/C=C(\NC(=O)CCCCCCCCC)C(=O)O,58
11,C/C=C(\NC(=O)CC12CC3CC(CC(C3)C1)C2)C(=O)O,33
12,C=C(NC(=O)c1ccccc1)C(=O)O,9
13,C/C=C(\NC(=O)c1ccc2ccccc2c1)C(=O)O,3
14,CO/C=C(\NC(=O)c1ccccc1)C(=O)O,23
15,C/C=C(\NC(=O)CCCCC(C)C)C(=O)O,57
16,C/C=C(\NC(=O)CC1=CCCCC1)C(=O)O,50
17,C/C=C(\NC(=O)CNC(=O)CC(C)C)C(=O)O (Isovaleryl-Gly-[Dhb]-OH),5
18,C/C=C(\NC(=O)CNC(=O)CCC)C(=O)O (Butyryl-Gly-[Dhb]-OH),5
19,C/C=C(\NC(=O)C(C)(C)C)C(=O)O,0
20,C/C=C(\NC(=O)CCC1CCCO1)C(=O)O (centres undefined),51
21,C/C=C(\NC(=O)CCCCCC)C(=O)O,49
22,C/C=C(\NC(=O)Cc1ccccc1)C(=O)O,21
23,C/C=C(\NC(=O)CCCCC)C(=O)O,54
24,C/C=C(\NC(=O)C1C(C(C)(C)C)C1(C)C)C(=O)O (centres undefined),44

row,Compound,inhibition [%]
1,C/C=C(\NC(=O)C(CCC)CCC)C(=O)O,13
2,C/C=C(\NC(=O)CN)C(=O)O (H-Gly-[Dhb]-OH),6
3,C/C=C(\NC(=O)c1ccco1)C(=O)O,57
4,C/C=C(\NC(=O)CCCCCCCCCCCCCCCCC)C(=O)O,12
5,C/C=C(\NC(=O)C(CC)CCCC)C(=O)O (centres undefined),33
6,O=C(CO)N/C(=C\c1ccccc1)C(=O)O,4
7,C/C=C(\NC(=O)/C=C/c1ccccc1)C(=O)O,0
8,C/C=C(\NC(=O)CC)C(=O)O,43
9,C[C@H](N)C(=O)N/C(=C\Cl)C(=O)O,6
10,C/C=C(\NC(=O)c1ccc(C)cc1)C(=O)O,2.5
11,C/C=C(\NC(=O)c1ccc(OC)cc1)C(=O)O,0
12,C/C=C(\NC(C)=O)C(=O)O,12
13,C/C=C(\NC(=O)C1C(C=C(C)C)C1(C)C)C(=O)O (centres undefined),15
14,C/C=C(\NC(=O)CCC1CCCCC1)C(=O)O,54
15,C/C=C(\NC(=O)CCCC(=O)N(C)C)C(=O)O,46
16,C/C=C(\NC(=O)C(C)C)C(=O)O,31
17,C/C=C(\NC(=O)COc1ccccc1)C(=O)O,3
18,C/C=C(\NC(=O)C1(C)CC1)C(=O)O,16
19,O=C(O)/C(=C/Cl)NC(=O)c1ccccc1,36
20,C/C=C(\NC(=O)C1C(C)(C)C1(C)C)C(=O)O,10
21,C/C=C(\NC(=O)CCCCCCCCCCCCC)C(=O)O,45
22,C/C=C(\NC(=O)c1c(Cl)cccc1Cl)C(=O)O,0
23,C/C=C(\NC(=O)CCc1ccccc1)C(=O)O,30
24,CC(C)=C(NC(=O)c1ccccc1)C(=O)O,4
